# Assay outcomes from PubChem BioAssay.
# UPR CHOP act – apoptotic UPR (CHOP) activation; CHO-CHOP luciferase reporter, luminescence; percent of tunicamycin response over DMSO baseline; activation, % at 10 µM; 0.34% of 330,000 active;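 active means at 10 µM dose, activation of 40% or more, normalized to positive control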
#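 Assay system: CHO-CHOP cells, stable luciferase reporter of PERK-eIF2a-CHOP signalling / Buffer or medium: F12 plus 10% serum / Compound dosing: one dose, 10 µM in 0.5% DMSO / Times: 6 h compound treatment, 37 °C / Technique: luciferase luminescence / Read-out: % reporter activation, DMSO baseline versus tunicamycin full activation / Benchmarks: tunicamycin and DMSO controls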
# 697 NFkB inh – inhibitors of the PMA/ionomycin-induced NF-kB reporter in 697 B cells; 0.33% of 330,000 active; 697 B-cell NF-kB luciferase reporter, 16 h; inhibition, % at 4 µM; AID 435022; in the data active means inhibition above about 35%
# Jurkat NFkB inh – lowers PMA/ionomycin-induced NF-kB signal in Jurkat cells | 0.53% of 330,000 active | inhibition, % at 4 µM | AID 435003 | PMA/ionomycin-induced NF-kB luciferase reporter, luminescence; in the data active means inhibition above about 50%
# UPR XBP1 act – activators of adaptive arm of unfolded protein response (XBP1). CHO-XBP1 luciferase reporter, IRE1-XBP1 UPR activation, luminescence; percent of tunicamycin response, DMSO as zero. activation, % at 20 µM. 0.33% of 330,000 active;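 active means versus positive control, 20 µM dose yields 30% or more activation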
#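 Signal: luciferase luminescence; Assay system: CHO-XBP1 luciferase reporter cells; Amount: one thousand reporter cells per well; Dosing: 20 µM single concentration, DMSO 1%; Benchmarks: high control tunicamycin 10 µg/mL final, low control DMSO vehicle only; Schedule: 6 h compound exposure at 37 °C, 5% CO2; Evaluation: percent activation relative to tunicamycin reference.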
# CHOP inhibitor – CHOP inhibition in unfolded protein response. CHO-K1 CHOP-promoter luciferase, tunicamycin-induced, 15-18 h. inhibition, % at 10 µM. 3.8% of 220,000 active. AID 2732;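 active means compounds that reduced the stress-induced luciferase reporter signal by more than about 70% of percent inhibition, limit read from the data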
# Jurkat NFkB conf – lowers PMA/ionomycin-induced NF-kB signal in Jurkat cells; 27% of 2,700 active; Jurkat NF-kB luciferase, 16 h; AID 435020; shares compounds with Jurkat NFkB inh; inhibition, % at 4 µM;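 active means inhibition reaching about 45% at 4 µM in either replicate, limit read from the data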
# 697 NFkB conf – lowers PMA/ionomycin-induced NF-kB signal in 697 B cells. 35% of 2,000 active. inhibition, % at 4 µM. shares compounds with 697 NFkB inh. 697 B-cell NF-kB luciferase, 16 h. AID 449746; in the data active means inhibition mostly above about 28%, no sharp cut-off; inactive means mostly below about 22%
# Hits are given with their value; i = inactive; nt = no result shown. Shown is part of a subset that was picked to be rich in hits.
SMILES,UPR CHOP act,697 NFkB inh,Jurkat NFkB inh,UPR XBP1 act,CHOP inhibitor,Jurkat NFkB conf,697 NFkB conf
O=C(Nc1ccc(Cl)c(Cl)c1)c1ccc2c(c1)OCO2,i,i,i,i,nt,i,i
COc1ccc(C(=O)Nc2nc3c(s2)CCCC3)cc1S(=O)(=O)N1CCCc2ccccc21,i,i,i,i,i,nt,i
Cc1cc2nc(/N=C(\N)NC(=O)N3c4ccccc4Sc4ccccc43)nc(C)c2cc1C,nt,nt,nt,nt,i,nt,nt
O=C(Nc1cccc(Cl)c1)c1ccc2c(c1)SC1=NS(=O)(=O)CCN12,nt,nt,nt,nt,i,nt,nt
C=CCN=c1scc(-c2ccccc2)n1/N=C/c1ccccn1,i,i,i,i,i,i,i
COC(=O)Cc1cc(OC)c(OC)cc1S(=O)(=O)N(C)C,i,i,i,i,i,nt,nt
Cc1ccc(Nc2nc(-c3cccnc3)cs2)cc1C,i,i,i,i,nt,i,i
CC1CN/C(=C\C(=O)c2ccc(Cl)cc2)C(=O)N1 (configuration not stated),i,i,i,i,i,i,i
Cn1c(C(=O)NCc2ccccc2)cc2oc3ccccc3c21,i,i,i,i,i,nt,i
Fc1cccc(/C=N/Nc2ccc3ccccc3n2)c1,i,i,i,i,i,nt,i
COc1ccc(C(=O)Nc2ccc3ccccc3c2)c(OC)c1,i,i,i,i,nt,i,i
COc1ccc(CN2CCNC(=O)C2CC(=O)NCc2cn3ccc(C)cc3n2)c(OC)c1 (configuration not stated),i,i,i,i,i,nt,nt
COc1cccc(NC(=O)Nc2nc(-c3ccc(OC)c(OC)c3)cs2)c1,i,56,90,i,nt,i,i
NS(=O)(=O)c1ccc2nc(NC(=O)Nc3ccccc3F)sc2c1,i,i,i,i,nt,i,nt
COc1ccc2nc(NC(=S)N(C)C)sc2c1,i,i,i,i,i,i,i
CC(=O)CSc1nc2cc3c(cc2cc1C#N)OCCO3,i,i,i,i,i,i,i
Cc1nc2ccccn2c1C(=O)/C=C/c1cccc([N+](=O)[O-])c1,116,40,51,i,i,i,41
CCOC(=O)C1=CN(Cc2cccc(-c3ccc(F)cc3)c2)S(=O)(=O)N(C)C1C (configuration not stated),i,i,nt,i,nt,nt,nt
c1ccc(-c2csc(Nc3ccc4c(c3)OCCO4)n2)cc1,i,i,i,i,90,i,i
O=C(O)c1ccc(C2NCC(c3ccccc3Cl)c3c2[nH]c2ccccc32)cc1 (configuration not stated),i,i,i,i,i,nt,nt
Cc1nn(Cc2ccccc2Cl)c(C)c1C(=O)Nc1nnc(C2CC2)s1,i,i,i,i,nt,nt,i
Cc1ccc2nc(NC(=O)CCCC(=O)O)sc2c1,i,71,55,i,82,69,76
Cn1c(C(=O)NCc2cccs2)cc2oc3ccccc3c21,i,i,i,i,nt,nt,i
Cc1nn(-c2nc3ccccc3s2)c(C)c1Oc1ccccc1O,i,i,i,i,nt,i,i
O=C(NC1CCCCC1)c1ccc(-c2ccccc2F)o1,i,i,i,i,nt,i,nt
SMILES,UPR CHOP act,697 NFkB inh,Jurkat NFkB inh,UPR XBP1 act,CHOP inhibitor,Jurkat NFkB conf,697 NFkB conf
O=C(C1CC2C=CC1C2)N1CCN(c2ccccc2)CC1 (configuration not stated),i,i,i,i,i,nt,nt
CCc1cc2cc(C(=O)Nc3ccccc3F)sc2s1,i,i,i,i,i,i,nt
Cc1cc(N2CCN(c3nc4ccccc4s3)CC2)n2ncnc2n1,i,54,62,i,nt,54,42
COc1c2c(cc3oc(=O)c4c5ccc(O)cc5oc4c13)OC(C)(C)CC2,i,i,i,i,nt,i,i
CCOC(=O)c1cc2occc2n1CC(=O)N1CCOCC1,i,i,i,i,i,nt,nt
NS(=O)(=O)c1ccc(NC(=S)N2CCN(Cc3ccc(Cl)c(Cl)c3)CC2)cc1,i,i,i,i,i,nt,nt
c1ccc(Nc2nc(-c3ccccc3)ns2)cc1,i,i,i,i,nt,i,nt
COc1ccc(-c2csc(-c3cccs3)n2)c(OC)c1,i,i,i,i,i,i,nt
NNc1nc(-c2ccccc2)nc2sc3c(c12)CCCC3,i,i,i,i,i,i,i
C/C(=N\Nc1cccc2cccnc12)c1ccccn1,i,i,i,i,i,i,i
O=C(O)C1CC=CCC1C(=O)Nc1ccc(S(=O)(=O)N2CCCc3ccccc32)cc1 (configuration not stated),i,i,i,i,nt,nt,i
Cc1nn(-c2ccccc2)c(Cl)c1/C=N/Nc1nc2ccccc2[nH]1,i,i,i,i,i,i,i
COc1ccc(C)c2sc(=NC(=O)c3ccc(C(C)=O)cc3)n(C)c12,i,i,i,i,i,i,i
O=C(Nc1ccc2ccccc2c1)c1ccccc1F,i,i,i,i,nt,i,i
O=C(Nc1nc2cc3c(cc2s1)OCCO3)C1CCCCC1,i,i,i,i,nt,i,i
CC1Cc2cc(-c3csc(NC(=O)Cc4cccs4)n3)ccc2N1S(C)(=O)=O (configuration not stated),i,56,57,i,nt,76,i
O=C(Nc1nc(-c2ccccc2)cs1)c1cccc([N+](=O)[O-])c1,i,i,i,i,i,nt,nt
CC(C)(C)c1ccc(C(=O)Nc2ccc(F)cc2)s1,i,i,i,i,i,i,nt
O=C(c1cc(COc2cccc3cnccc23)on1)N1CCCC(CCCO)C1 (configuration not stated),i,56,55,i,nt,77,101
COc1ccc(CN(C)c2ccc(S(=O)(=O)N3CCN(C)CC3)cc2[N+](=O)[O-])cc1OC,i,87,68,i,nt,75,97
O=C(c1cc2cc3ccc(Cl)cc3nc2o1)N1CCCCCC1,i,i,i,i,nt,i,nt
COc1ccc(Oc2nccc(-c3ccc(Cl)cc3)n2)cc1,i,i,i,i,i,nt,nt
CC(C)Cc1cc(C(C)(C)C)ccc1OC(=S)N(C)C,i,40,51,i,nt,60,33
Cc1ccccc1/C=N/Nc1nc2ccccc2[nH]1,i,i,i,i,i,nt,nt
COc1ccc2[nH]c(C(=O)Nc3cccc(C)n3)cc2c1,i,i,i,i,i,i,i
CCOc1ccc(S(=O)(=O)N2CCC(C(=O)OC(C)C(=O)N(C)C3CCCCC3)CC2)cc1 (configuration not stated),i,i,i,i,nt,nt,nt
Cc1cc([N+](=O)[O-])nn1Cc1ccccc1F,i,51,97,i,i,62,76
COc1ccc2nc(NC(=O)c3ccoc3C)sc2c1,i,i,i,i,i,i,i
CCOC(=O)CCCCCC(=O)Nc1ccc2c(c1)CC(=O)N([C@@H](C)CO)C[C@H](C)[C@@H](CN(C)C(=O)Nc1ccc3c(c1)OCO3)O2,i,i,i,i,nt,nt,nt
